PAFAH2 FP inh: PAFAH2 (human) inhibition; Q99487; recombinant PAFAH2, FP-rhodamine activity probe, fluorescence polarization; inhibition, % at 3.39 µM; 340,000 tested, 0.99% active;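 active = inhibition above the mean over all tested compounds plus 3 SD, cut at about 30% in these data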;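 also: inhibitors block probe labeling of enzyme so polarization drops; 0% = enzyme with DMSO and 100% = wells lacking PAFAH2 protein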
ARFGAP1 inh: inhibits rat ARF GTPase activating protein 1; 360,000 tested, 0.26% active; inhibition, % at 16.5 µM; Arfgap1-stimulated ARF1 GTP hydrolysis, GDP FP detection;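 active = inhibition above a per-plate limit, mean inhibition of low control wells plus 3 SD, cut at about 25% in these data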;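 also: 0% = DMSO wells with enzyme and 100% = wells lacking Arfgap1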
Target sequence (Q62848 1-136 limits assumed): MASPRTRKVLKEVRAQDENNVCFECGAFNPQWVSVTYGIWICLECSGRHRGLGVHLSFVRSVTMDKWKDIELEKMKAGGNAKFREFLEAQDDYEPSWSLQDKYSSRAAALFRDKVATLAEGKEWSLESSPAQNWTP
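Assay system: Rat Arfgap1 GAP domain (His6, aa 1-136), purified enzyme | Buffer or medium: HEPES 25 mM pH 7.5, NaCl 150 mM, MgCl2, DTT | Schedule: GTP hydrolysis reaction 2 h at 25 °C | Signal: FP of antibody-bound GDP Alexa 633 tracer, ex 620/em 688 nm | Measure: Percent inhibition of Arfgap1-stimulated GTP hydrolysis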
pPAFAH FP inh: pPAFAH (human) enzyme inhibition | Q13093 | recombinant pPAFAH, FP-rhodamine probe fluorescence polarization | inhibition, % at 3.39 µM | 330,000 tested, 1.5% active | AID 463082;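 active = inhibition above the mean inhibition across the screen plus 3 SD, cut at about 25% in these data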;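 also: inhibitors block binding of the rhodamine activity-based probe so polarization drops; 0% = enzyme with DMSO and 100% = wells lacking pPAFAH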
ASAP1 GAP inh: ASAP1 ArfGAP inhibition. Q9ULH1. ASAP1-stimulated ARF1 GTP hydrolysis, GDP FP detection. AID 624377. inhibition, % at 16.5 µM. 360,000 tested, 0.19% active; in the data active = inhibition above about 25%;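 also: 0% = vehicle with enzyme and substrate and 100% = no enzyme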
PAFAH1B2 inh: inhibitors of human PAFAH1B2. P68402. 340,000 tested, 1.2% active. recombinant PAFAH1B2, FP-rhodamine activity probe, fluorescence polarization. inhibition, % at 3.39 µM;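 active = inhibition above the mean of all tested compounds plus 3 SD, cut at about 24% in these data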;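 also: 0% = enzyme with DMSO and 100% = wells lacking PAFAH1B2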
Target sequence (P68402 whole entry, looked up): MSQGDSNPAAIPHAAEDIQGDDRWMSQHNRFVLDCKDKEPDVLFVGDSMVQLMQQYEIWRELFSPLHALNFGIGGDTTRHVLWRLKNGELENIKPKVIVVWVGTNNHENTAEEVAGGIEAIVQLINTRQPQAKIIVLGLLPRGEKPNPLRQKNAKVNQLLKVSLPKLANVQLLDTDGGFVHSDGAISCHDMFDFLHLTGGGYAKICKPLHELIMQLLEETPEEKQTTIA
PAFAH1B3 inh: PAFAH1B3 (human) inhibition | AID 492972 | 340,000 tested, 0.28% active | recombinant PAFAH1B3, FP-rhodamine probe, fluorescence polarization | Q15102 | inhibition, % at 3.39 µM;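 active = inhibition above the screen-wide average of all tested compounds plus 3 SD, cut at about 25% in these data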;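 also: 0% = enzyme with DMSO only and 100% = wells lacking PAFAH1B3 protein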
Target sequence (Q15102 whole entry, looked up): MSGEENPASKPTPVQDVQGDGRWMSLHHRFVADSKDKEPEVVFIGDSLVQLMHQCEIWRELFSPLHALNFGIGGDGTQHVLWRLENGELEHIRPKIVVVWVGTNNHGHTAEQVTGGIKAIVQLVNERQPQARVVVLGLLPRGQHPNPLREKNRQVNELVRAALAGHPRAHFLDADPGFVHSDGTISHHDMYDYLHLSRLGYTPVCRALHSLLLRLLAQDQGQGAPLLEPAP
PAFAH2 FP conf: confirmation of human PAFAH2 inhibitors. inhibition, % at 3.39 µM. AID 493030. shares compounds with PAFAH2 FP inh. recombinant PAFAH2, FP-rhodamine activity probe, fluorescence polarization. 2,300 tested, 65% active;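 active = mean inhibition over three repeats above a set limit taken from the earlier primary screen, cut at about 30% in these data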;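 also: inhibitor blocks binding of rhodamine activity probe so polarization falls; 0% = enzyme with DMSO and 100% = wells lacking PAFAH2 protein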
Starred values were filed as active, the others as inactive; nt = not tested or not shown. A selection: hits, their analogues and other compounds. The true share with any hit is near 2.7%.

SMILES	PAFAH2 FP inh	ARFGAP1 inh	pPAFAH FP inh	ASAP1 GAP inh	PAFAH1B2 inh	PAFAH1B3 inh	PAFAH2 FP conf
Cc1cccc(NC(=O)Cc2nc(-c3c[nH]c(C(=O)N4CCCC4)c3)cs2)c1	35*	0	nt	-1	-2	0	12
COC(=O)c1scc(C)c1-n1ccc(C(=O)C(=O)N(C)C)c1	0	-2	-1	-2	-5	3	nt
CCCCn1cnc2c(oc3nc4c(cc32)CCCC4)c1=O	4	6	2	1	6	6	nt
O=C1CCCN1C(=O)COc1ccccc1[N+](=O)[O-]	30*	14	5	-5	6	3	19
Nc1[nH]n2c(=O)cc(-c3ccccc3)nc2c1N=Nc1ccccc1	32*	-1	9	0	14	9	27
CCS(=O)(=O)N1Cc2ccccc2CC1C(=O)N(C)Cc1ccc(OC)c(F)c1 (stereo not drawn)	-4	-1	4	-7	-4	1	nt
Cc1ccc(S(=O)(=O)NC(Cc2ccccc2)C(=O)NN)cc1 (stereo not drawn)	2	1	-8	3	9	12	nt
Cc1ccc(Nc2nc(N)nc(CSC(=S)N3CCOCC3)n2)c(C)c1	46*	-4	2	-3	0	-4	42*
Cc1nn(C2CCS(=O)(=O)C2)c(Cl)c1/C=C/C(=O)OCC(=O)Nc1ccccc1[N+](=O)[O-] (stereo not drawn)	75*	2	5	10	4	1	74*
CCOC(=O)C1=CCN(S(=O)(=O)c2ccc(Br)cc2)C1c1ccc(Br)cc1 (stereo not drawn)	nt	4	nt	8	nt	nt	nt
Cc1cc(N2CCNC[C@H]2C)ccc1N1CCN(Cc2ccccc2)[C@H](C)C1	nt	-6	nt	0	nt	nt	nt
Cc1ccc(C(=O)OCC(=O)c2ccc[nH]2)s1	35*	-11	11	3	5	6	31*
O=C(COC(=O)c1ccc(F)cc1)NCc1ccc(F)cc1	31*	-29	5	1	-1	-4	18
CCc1ccccc1S(=O)(=O)Cc1ccc(C(=O)NCc2ccc3c(c2)OCO3)o1	5	2	2	3	11	5	nt
COc1ccc(C(=O)OCC(=O)c2ccc(F)cc2)cc1OC	60*	4	2	1	2	0	57*
O=C1C(=Cc2ccco2)CCC1=Cc1ccco1	56*	-26	nt	-13	4	5	18
NC1=NC(=O)/C(=C/c2ccc(Br)cc2)S1	2	1	6	4	2	2	nt
O=[N+]([O-])c1ccc(O)c(C=NNc2ccc(S(=O)(=O)O)cc2)c1	6	1	nt	-22	6	9	nt
Cc1ccc(NC(=O)COC(=O)c2cc(Cl)ccc2[N+](=O)[O-])cc1	56*	6	4	11	5	3	38*
N#CC1=C(N)Oc2cc(N)ccc2C1c1ccc(F)cc1 (stereo not drawn)	-1	0	11	-2	5	5	nt
COc1cc(/C=C/C(=O)OCC(=O)Nc2ccc(C)c(S(=O)(=O)N3CCCCC3)c2)ccc1O	67*	7	11	2	2	5	73*
CNc1ccc(Br)cc(C(=O)/C=C/c2cccc(Cl)c2Cl)c1=O	44*	-6	nt	-1	10	15	15
CC(C)Oc1ccc(C(=O)OCC(=O)c2ccc[nH]2)cc1	54*	-2	8	-8	2	5	36*
N#Cc1ccc(CSc2nc(N)cc(=O)[nH]2)cc1	0	-3	4	-7	19	6	nt
COc1ccc(S(=O)(=O)N2CCOCC2)cc1NC(=O)COC(=O)c1ccc([N+](=O)[O-])s1	40*	nt	11	nt	15	24	40*
SMILES	PAFAH2 FP inh	ARFGAP1 inh	pPAFAH FP inh	ASAP1 GAP inh	PAFAH1B2 inh	PAFAH1B3 inh	PAFAH2 FP conf
O=C(COC(=O)c1ccc2c(c1)OCO2)Nc1ncc(Cl)cc1Cl	40*	-8	10	11	4	2	37*
COc1ccc(C(=O)OCc2ccc(C)cc2)cc1S(=O)(=O)N1CCOCC1	12	2	4	-1	8	1	nt
COc1ccc(-n2nnnc2C(c2ccccc2)N2CCN(C/C=C/c3ccccc3)CC2)cc1 (stereo not drawn)	nt	4	nt	-5	nt	nt	nt
Cc1cc(O)c(Sc2ncn[nH]2)cc1NS(=O)(=O)c1ccc(Cl)cc1	-4	5	2	-1	2	-1	nt
N/C(Cc1ccc(Cl)cc1)=N\OC(=O)c1ccc2ccccc2c1	36*	-8	20	7	1	-4	30*
CNc1nc(-c2ccccc2)nc(-c2ccc(OC)cc2)c1C#N	-3	-9	-1	-13	2	2	nt
CN(C)S(=O)(=O)c1cccc(NC(=O)COC(=O)/C=C/c2ccc(Br)o2)c1	40*	-2	2	-3	0	-3	35*
COC(=O)CC#C[C@H](C)[C@@H](NS(C)(=O)=O)C(C)(C)COCc1ccccc1	nt	4	nt	-15	nt	nt	nt
CC(=O)NCc1ccc(C(=O)COC(=O)COc2ccccc2)s1	1	-10	15	-6	-2	10	nt
COc1cc(/C=C(\C#N)c2nc(-c3cc4ccccc4oc3=O)cs2)ccc1O	3	9	4	20	2	5	nt
COc1ccccc1/C=C/C(=O)OCC(=O)NNC(=O)c1ccccc1	14	2	18	0	2	17	nt
O=C(N/N=C/c1ccc(O)c(O)c1)N/N=C/c1ccc(O)c(O)c1	31*	9	nt	4	7	17	15
CCN(CC)S(=O)(=O)c1ccc(C)c(NC(=O)COC(=O)C=C(C)C)c1	33*	-3	7	13	2	2	48*
COc1ccccc1NC(=S)N(CCCN1CCOCC1)Cc1cccs1	1	4	5	9	-1	0	nt
Cc1nn(C2CCS(=O)(=O)C2)c(Cl)c1/C=C/C(=O)OCC(=O)Nc1ccccc1OC(F)F (stereo not drawn)	50*	-4	0	-2	4	-3	43*
CCCNC(=O)COC(=O)/C=C/c1ccco1	36*	-9	0	-9	7	2	28
Cc1ccc(S(=O)(=O)N2CCOCC2)cc1NC(=O)COC(=O)c1cncc(Br)c1	6	5	4	-9	-2	12	nt
CC1CCCC(NC(=O)COC(=O)c2ccc(Cl)nc2)C1C (stereo not drawn)	33*	-7	1	10	0	-7	24
COc1cc(C(=O)OCC(=O)NC2CCCCC2)cc(OC)c1OC	41*	11	-2	-9	0	7	24
COc1ccccc1CNC(=O)COC(=O)c1c[nH]c2ccccc12	33*	-2	nt	8	0	6	18
